What was measured:
Hepatitis B virus = test: Antiviral activity against HBV assessed as inhibition of cytoplasmic HBV-DNA synthesis; format: functional, organism-based
In short: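 Run in HepG2 2.2.15 cells; EC50 taken as the concentration giving 50% inhibition of cytoplasmic HBV-DNA synthesis.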

HepG2 = test: Cytotoxicity against HepG2 2.2.15 cells; format: functional; details: Homo sapiens
In short: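 HepG2 2.2.15 cells exposed to compound; CC50 defined as the concentration causing 50% extinction of the cells.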

[1] = Selectivity index, ratio of CC50 for HepG2 2.2.15 cells to EC50 for HBV; format: functional
In short: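 In HepG2 2.2.15 cells: SI calculated as CC50 (50% extinction of the cells) divided by EC50 (50% inhibition of cytoplasmic HBV-DNA synthesis).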

[2] = Metabolic stability assessed as half life in human plasma; format: ADME, cell-free

Question: Which EC50 (Hepatitis B virus) does the source give for `CC(C)C[C@H](N)C(=O)SCCOP(=O)(COCCn1cnc2c(N)ncnc21)OCCSC(=O)[C@@H](N)CC(C)C.Cl` here?
Answer: 0.211 µM

Question: What about the CC50 (HepG2) of the same molecule?
Answer: 3410 µM

Question: And the “Ratio CC50/EC50” value [1]?
Answer: 16129

Question: For `CC(C)[C@H](N)C(=O)OCOP(=O)(COCCn1cnc2c(N)ncnc21)OCOC(=O)[C@@H](N)C(C)C.Cl`, which EC50 (Hepatitis B virus) is on record?
Answer: 0.304 µM

Question: And the CC50 (HepG2)?
Answer: 3380 µM

Question: And the “Ratio CC50/EC50” value [1]?
Answer: 11094

Question: With `Cl.Nc1ncnc2c1ncn2CCOCP(=O)(OCCOC(=O)[C@@H](N)Cc1ccccc1)OCCOC(=O)[C@@H](N)Cc1ccccc1` as the molecule, how does the EC50 (Hepatitis B virus) read?
Answer: 0.311 µM

Question: And the CC50 (HepG2)?
Answer: 2590 µM

Question: What about the “Ratio CC50/EC50” value [1] of the same molecule?
Answer: 8354

Question: What about the half-life [2] of the same molecule?
Answer: 0.25 h

Question: What does the source list for `CC(C)(C)C(=O)OCOP(=O)(COCCn1cnc2c(N)ncnc21)OCOC(=O)C(C)(C)C.Cl`?
Answer: EC50 (Hepatitis B virus): 0.517 µM; CC50 (HepG2): 540 µM; Ratio CC50/EC50 [1]: 1044; half-life [2]: 0.75 h

Question: For `Cl.Nc1ccn([C@@H]2CS[C@H](CO)O2)c(=O)n1`, which EC50 (Hepatitis B virus) is on record?
Answer: 0.0807 µM

Question: And the CC50 (HepG2)?
Answer: 230 µM

Question: What about the “Ratio CC50/EC50” value [1] of the same molecule?
Answer: 2850

Question: For `CC(C)[C@H](N)C(=O)OCCOP(=O)(COCCn1cnc2c(N)ncnc21)OCCOC(=O)[C@@H](N)C(C)C.Cl`, which EC50 (Hepatitis B virus) is on record?
Answer: 1.31 µM

Question: And the CC50 (HepG2)?
Answer: 2590 µM

Question: What about the “Ratio CC50/EC50” value [1] of the same molecule?
Answer: 1974

Question: And the half-life [2]?
Answer: 2 h

Question: With `Cl.Nc1ncnc2c1ncn2CCOCP(=O)(OCOC(=O)[C@@H](N)Cc1ccccc1)OCOC(=O)[C@@H](N)Cc1ccccc1` as the molecule, how does the EC50 (Hepatitis B virus) read?
Answer: 0.659 µM

Question: And the “Ratio CC50/EC50” value [1]?
Answer: 23312

Question: What does the source list for `CC(C)[C@H](N)C(=O)SCCOP(=O)(COCCn1cnc2c(N)ncnc21)OCCSC(=O)[C@@H](N)C(C)C.Cl`?
Answer: EC50 (Hepatitis B virus): 0.752 µM; Ratio CC50/EC50 [1]: 38167

Question: Which results are given for `C[C@H](N)C(=O)OCCOP(=O)(COCCn1cnc2c(N)ncnc21)OCCOC(=O)[C@H](C)N.Cl`?
Answer: EC50 (Hepatitis B virus): 12.5 µM; CC50 (HepG2): 1840 µM; Ratio CC50/EC50 [1]: 146

Question: Which EC50 (Hepatitis B virus) does the source give for `CC(C)C[C@H](N)C(=O)OCOP(=O)(COCCn1cnc2c(N)ncnc21)OCOC(=O)[C@@H](N)CC(C)C.Cl` here?
Answer: 0.341 µM

Question: What about the CC50 (HepG2) of the same molecule?
Answer: 8560 µM

Question: And the “Ratio CC50/EC50” value [1]?
Answer: 25111

Question: For `CC(C)C[C@H](N)C(=O)OCCOP(=O)(COCCn1cnc2c(N)ncnc21)OCCOC(=O)[C@@H](N)CC(C)C.Cl`, which EC50 (Hepatitis B virus) is on record?
Answer: 0.0952 µM

Question: What about the CC50 (HepG2) of the same molecule?
Answer: 6640 µM

Question: What about the “Ratio CC50/EC50” value [1] of the same molecule?
Answer: 69523

Question: What about the half-life [2] of the same molecule?
Answer: 4.5 h

Question: For `Cl.Nc1ncnc2c1ncn2CCOCP(=O)(OCCSC(=O)[C@@H](N)Cc1ccccc1)OCCSC(=O)[C@@H](N)Cc1ccccc1`, which EC50 (Hepatitis B virus) is on record?
Answer: 0.208 µM

Question: What about the “Ratio CC50/EC50” value [1] of the same molecule?
Answer: 52727

Question: For `C[C@H](N)C(=O)SCCOP(=O)(COCCn1cnc2c(N)ncnc21)OCCSC(=O)[C@H](C)N.Cl`, which EC50 (Hepatitis B virus) is on record?
Answer: 1.56 µM

Question: What about the CC50 (HepG2) of the same molecule?
Answer: 2420 µM

Question: And the “Ratio CC50/EC50” value [1]?
Answer: 1548

Question: For `Cl.NCC(=O)SCCOP(=O)(COCCn1cnc2c(N)ncnc21)OCCSC(=O)CN`, which EC50 (Hepatitis B virus) is on record?
Answer: 10.2 µM

Question: And the CC50 (HepG2)?
Answer: 259 µM

Question: And the “Ratio CC50/EC50” value [1]?
Answer: 25
